From ChEMBL document CHEMBL3045934, “Acaricidal activity of constituents identified in Foeniculum vulgare fruit oil against Dermatophagoides spp. (Acari: Pyroglyphidae)” (J Agric Food Chem, 2004)

Experiments:
[1] = system: Dermatophagoides pteronyssinus; test: Ratio of benzyl benzoate LD50 to compound LD50 for 7 to 10 day-old Dermatophagoides pteronyssinus adult after 24 hr by microscopy; assay type: functional
Dermatophagoides farinae [2] = test: Ratio of benzyl benzoate LD50 to compound LD50 for 7 to 10 day-old Dermatophagoides farinae adult after 24 hr by microscopy; assay type: functional
[3] = system: Dermatophagoides pteronyssinus; test: Acaricidal activity against 7 to 10 day-old Dermatophagoides pteronyssinus adult after 24 hr by microscopy; assay type: functional
How it was run: (§1)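 Mites exposed by direct contact in a lidded container, held at 25 ± 1 °C, 75% relative humidity, in darkness. Mortality scored 24 h after treatment under a binocular microscope (20×). Untreated controls run alongside. Three replicates per treatment. LD50 derived by probit analysis.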

Dermatophagoides farinae [4] = test: Acaricidal activity against 7 to 10 day-old Dermatophagoides farinae adult after 24 hr by microscopy; assay type: functional; how it was run: as §1
[5] = Acute toxicity in po dosed Rattus norvegicus (rat); assay type: organism-based; details: in vivo

| SMILES | Ratio [1] | Ratio (Dermatophagoides farinae [2]) | LD50 [3] | LD50 (Dermatophagoides farinae [4]) | LD50 [5] |
| --- | --- | --- | --- | --- | --- |
| C=CCc1ccc(OC)cc1 [ESTRAGOLE] | 0.2 | 0.2 | 389.9 mg/m2 | 413.3 mg/m2 | – |
| CC1(C)C(=O)[C@]2(C)CCC1C2 [(-)-FENCHONE] | 1.4 | 2.1 | 48.7 mg/m2 | 41.8 mg/m2 | – |
| CC1(C)C(=O)[C@@]2(C)CCC1C2 [(+)-FENCHONE] | 1.6 | 2.3 | 43.2 mg/m2 | 38.9 mg/m2 | – |
| CC12CCC(C1)C(C)(C)C2=O (centres undefined) [FENCHONE] | – | – | – | – | 6160 mg/kg |
| O=C(OCc1ccccc1)c1ccccc1 [BENZYL BENZOATE] | – | – | 67.5 mg/m2 | 89.2 mg/m2 | – |
| COc1ccc(C=O)cc1 | 6.7 | 7.9 | 10.1 mg/m2 | 11.3 mg/m2 | – |
